Source: PubChem BioAssay
This is a sample that favours compounds with a hit; in the whole collection about 1.9% have one here.
HIV Rev-RRE inh = disrupts HIV-1 Rev binding to RRE RNA. P05866. 97,000 tested, 0.79% active. inhibition, % at 8 µM. AID 704. Rev peptide-RRE RNA binding, FRET;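 active = inhibition above the screen-wide mean plus 3 SD, cut at about 35% in these data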;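 also: 0% = median DMSO wells and 100% = median Neomycin B control wells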
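Probe or stimulus: fluorescein-Rev peptide as binding partner; assay system: Cy5-tagged RRE RNA duplex with fluorescein-tagged Rev peptide; timing: 5 min compound–RNA preincubation, then 15 min with peptide, 25 °C; medium: HEPES pH 7.5 buffer with KCl, MgCl2, NaCl and EDTA; signal: fluorescein-to-Cy5 FRET, 480 nm excitation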
FAK blocker = inhibitors of human focal adhesion kinase. biochemical FAK kinase activity assay. Q05397. inhibition, %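 (tested at 7 µM)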. AID 727. 97,000 tested, 0.84% active;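 also: 0% = DMSO and 100% = reference compound high control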
Target sequence (Q05397 whole entry, looked up): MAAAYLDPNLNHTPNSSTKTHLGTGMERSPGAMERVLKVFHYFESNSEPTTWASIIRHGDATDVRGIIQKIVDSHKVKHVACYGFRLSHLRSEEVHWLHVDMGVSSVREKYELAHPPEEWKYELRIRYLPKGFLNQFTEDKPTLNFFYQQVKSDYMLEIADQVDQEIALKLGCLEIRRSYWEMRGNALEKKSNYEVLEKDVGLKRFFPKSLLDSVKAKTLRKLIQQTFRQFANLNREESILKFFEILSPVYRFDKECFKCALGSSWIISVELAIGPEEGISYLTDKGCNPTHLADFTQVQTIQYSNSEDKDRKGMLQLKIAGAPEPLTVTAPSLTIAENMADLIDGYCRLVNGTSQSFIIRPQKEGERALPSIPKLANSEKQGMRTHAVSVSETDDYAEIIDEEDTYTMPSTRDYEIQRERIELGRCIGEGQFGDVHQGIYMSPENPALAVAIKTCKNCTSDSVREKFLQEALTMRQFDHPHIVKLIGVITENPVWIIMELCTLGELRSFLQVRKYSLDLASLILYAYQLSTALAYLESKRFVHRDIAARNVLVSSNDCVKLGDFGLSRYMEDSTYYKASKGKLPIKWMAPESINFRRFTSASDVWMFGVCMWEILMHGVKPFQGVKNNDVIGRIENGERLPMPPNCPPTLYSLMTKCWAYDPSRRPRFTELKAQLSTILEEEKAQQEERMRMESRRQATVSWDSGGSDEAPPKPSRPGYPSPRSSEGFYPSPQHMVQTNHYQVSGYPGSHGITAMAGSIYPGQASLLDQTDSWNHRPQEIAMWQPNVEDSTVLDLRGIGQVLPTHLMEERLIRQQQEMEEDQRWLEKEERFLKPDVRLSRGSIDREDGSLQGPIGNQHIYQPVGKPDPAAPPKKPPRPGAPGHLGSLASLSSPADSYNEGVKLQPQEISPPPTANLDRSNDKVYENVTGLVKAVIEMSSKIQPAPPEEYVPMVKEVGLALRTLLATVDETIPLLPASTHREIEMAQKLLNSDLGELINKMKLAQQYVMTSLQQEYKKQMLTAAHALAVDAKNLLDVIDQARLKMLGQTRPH
LYP act = LYP (human) phosphatase activation; activation, % at 2 µM; recombinant LYP, DiFMUP fluorescence; 0 = plate median, 100 = signal doubled; 96,000 tested, 0.11% active; AID 697; Q9Y2R2;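 active = activation at 2 µM above a set limit, the mean plus 5 SD, cut at about 37% in these data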
EphB4 antag = EphB4-ephrin-B2 interaction antagonism; P54760; EphB4 LBD / TNYL-RAW-Alexa532 peptide, fluorescence polarization; inhibition, % at 7 µM; 97,000 tested, 0.15% active; AID 720;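 active = inhibition above the screen-wide mean inhibition plus 3 SD, cut at about 15% in these data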;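 also: 0% = DMSO wells and 100% = excess unlabeled TNYL-RAW peptide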
PTPN22 inh 2 = LYP (human) phosphatase inhibition. Q9Y2R2. recombinant LYP catalytic domain, DiFMUP fluorescence. inhibition, % at 2 µM. 96,000 tested, 0.21% active;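 active = inhibition at 2 µM at or above a set limit, the screen mean plus 3 SD, cut at about 24% in these data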;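 also: 0% = DMSO with enzyme and 100% = enzyme fully blocked by orthovanadate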
FAK inh confirm = confirmation of human focal adhesion kinase (FAK) inhibitors; shares compounds with FAK blocker; AID 794; 750 tested, 28% active; inhibition, % at 7 µM; FAK kinase biochemical inhibition assay
Numbers without * were called inactive. Rule as the data show it, unless noted: active = inhibition above about 19%; inactive = the rest.

For CCc1nnc(NC(=O)c2ccc3c(c2)C(=O)N(CC)C3=O)s1 the results were HIV Rev-RRE inh -2.5, FAK blocker -1.3, LYP act 4.5, EphB4 antag 0.9 and PTPN22 inh 2 -5.1.
`COc1ccccc1NC(=O)N1CCC(c2nnc(SCC(N)=O)n2C)CC1` gave HIV Rev-RRE inh 7.6, FAK blocker 10.8, LYP act -8.1, EphB4 antag 10.1 and PTPN22 inh 2 5.5.
For c1ccc(-n2cnc3cc(NCc4cccs4)ccc32)cc1 the results were HIV Rev-RRE inh 3.2, FAK blocker 22.8*, LYP act 11.3, EphB4 antag 3.5, PTPN22 inh 2 -8.4 and FAK inh confirm 7.9.
CC(C)(C)c1nc(SCC(=O)Nc2ccc3c(c2)OCCO3)c2ccccc2n1 was read as HIV Rev-RRE inh -4.0, FAK blocker 19.4*, LYP act 8.3, EphB4 antag -3.8, PTPN22 inh 2 -4.0 and FAK inh confirm 8.0.
O=C(Cn1c(=O)oc2cc(S(=O)(=O)N3CCCC3)ccc21)Nc1cccc(C(F)(F)F)c1 was read as HIV Rev-RRE inh 5.7, FAK blocker 25.6*, LYP act -15.0, EphB4 antag 5.8, PTPN22 inh 2 14.5 and FAK inh confirm 9.3.
COc1cc(/C=N/NC(=O)Nc2cccc3nsnc23)cc(OC)c1OC was read as HIV Rev-RRE inh 2.5, FAK blocker 1.9, LYP act -7.5, EphB4 antag 12.9 and PTPN22 inh 2 11.0.
O=C(Nc1ccc(-n2nncc2-c2ccco2)cc1)c1cccc(F)c1 was read as HIV Rev-RRE inh 7.2, FAK blocker -2.8, LYP act -1.8, EphB4 antag -2.4 and PTPN22 inh 2 -0.1.
For CCOc1ccccc1-c1nc(-c2ccc(NC(=O)c3ccc(Br)o3)cc2)no1 the results were HIV Rev-RRE inh 3.7, FAK blocker -0.6, LYP act 0.4, EphB4 antag -3.4 and PTPN22 inh 2 -1.2.
`Cc1ccc(-c2c3c(nc4sc(C(N)=O)c(N)c24)CCC3)cc1` gave HIV Rev-RRE inh 4.3, FAK blocker 21.9*, LYP act -0.2, EphB4 antag 8.9, PTPN22 inh 2 1.5 and FAK inh confirm 5.3.
`c1ccc(-c2nc(NCc3cccnc3)c3ccccc3n2)cc1` gave HIV Rev-RRE inh 8.5, FAK blocker 1.8, LYP act 3.1, EphB4 antag 1.9 and PTPN22 inh 2 0.3.
Screening CCOc1ccccc1-c1nc(-c2ccc(NC(=O)Cc3ccc(OC)cc3)cc2)no1 returned HIV Rev-RRE inh 8.6, FAK blocker 24.9*, LYP act -8.0, EphB4 antag -4.3, PTPN22 inh 2 8.0 and FAK inh confirm 7.8.
For Cn1c(SCC(=O)Nc2ccc3nc(SCC(=O)N4CCCC4)sc3c2)nnc1-c1ccccc1 the results were HIV Rev-RRE inh 1.2, FAK blocker 25.0*, LYP act -10.4, EphB4 antag -1.6, PTPN22 inh 2 12.2 and FAK inh confirm 8.6.
O=C(O)CN(Cc1ccccc1)S(=O)(=O)c1ccc(F)cc1 was read as HIV Rev-RRE inh 7.8, FAK blocker -2.0, LYP act -1.9, EphB4 antag 6.8 and PTPN22 inh 2 1.5.
Screening CC(=O)c1cc2c(cc1NC(=O)C1CC1)OCO2 returned HIV Rev-RRE inh 0.0, FAK blocker 3.6, LYP act 4.2, EphB4 antag 8.1 and PTPN22 inh 2 -9.8.
`COc1ccccc1NC(=O)NCCN1C(=O)C2C3C=CC(C3)C2C1=O` (configuration not stated) gave HIV Rev-RRE inh -0.3, FAK blocker -1.0, LYP act -2.1, EphB4 antag -9.1 and PTPN22 inh 2 -0.8.
`CC(=O)Nc1cc(OC(C)=O)c2nonc2c1OC(C)=O` gave HIV Rev-RRE inh 4.7, FAK blocker 57.3*, LYP act 11.2, EphB4 antag 10.2, PTPN22 inh 2 -12.4 and FAK inh confirm 3.0.
For COCCNS(=O)(=O)c1cccc2cccnc12 the results were LYP act 0.3 and PTPN22 inh 2 -1.9.
`CC(=O)N1CCc2cc(S(=O)(=O)NCCC3=CCCCC3)ccc21` gave HIV Rev-RRE inh 11.7, FAK blocker -0.9, LYP act -5.8, EphB4 antag -1.9 and PTPN22 inh 2 6.4.
Nc1cc(N)cc(-c2nc3ccccc3[nH]2)c1 was read as HIV Rev-RRE inh 3.4, FAK blocker 1.0, LYP act -4.4, EphB4 antag -2.1 and PTPN22 inh 2 2.4.
For COC(=O)C1=C(C)Nc2c(c(=O)n(C)c(=O)n2C)C1c1cccs1 (configuration not stated) the results were HIV Rev-RRE inh 10.8, FAK blocker 18.8*, LYP act 6.1, EphB4 antag 9.1, PTPN22 inh 2 -7.7 and FAK inh confirm 4.8.
CC(C)CC(=O)NCc1ccc(F)cc1 was read as HIV Rev-RRE inh -0.3, FAK blocker -11.6, LYP act -10.5, EphB4 antag 1.8 and PTPN22 inh 2 12.4.
O=C(CC1Nc2ccccc2NC1=O)NCCc1ccccc1 (configuration not stated) was read as HIV Rev-RRE inh 5.6, FAK blocker 2.4, LYP act -3.9, EphB4 antag 4.6 and PTPN22 inh 2 6.6.
COc1ccc(O)c(C(=O)c2cc(C#N)c(=O)n(CCN3CCOCC3)c2)c1 was read as HIV Rev-RRE inh 6.4, FAK blocker -3.0, LYP act -1.1, EphB4 antag 1.5 and PTPN22 inh 2 -0.7.
Screening COc1ccc(OC)c(NS(=O)(=O)Cc2ccccc2)c1 returned HIV Rev-RRE inh 6.2, FAK blocker 45.7*, LYP act -0.9, EphB4 antag -5.4, PTPN22 inh 2 -1.6 and FAK inh confirm 32.2*.
For CC(=O)N(/N=C1\Sc2ccccc2C1=O)c1cccc(C)c1 the results were HIV Rev-RRE inh 7.8, FAK blocker 19.3*, LYP act -6.2, EphB4 antag -5.6, PTPN22 inh 2 7.8 and FAK inh confirm 15.8.
Screening Cc1ccc(-n2cnc3cc(NCc4cccs4)ccc32)cc1 returned HIV Rev-RRE inh -3.2, FAK blocker 3.6, LYP act -9.9, EphB4 antag -0.2 and PTPN22 inh 2 7.5.
`O=C(CSc1nnnn1-c1ccc2c(c1)OCCO2)Nc1nc2c(s1)CCCC2` gave HIV Rev-RRE inh 12.6, FAK blocker 29.1*, LYP act -6.8, EphB4 antag 6.3, PTPN22 inh 2 7.3 and FAK inh confirm 9.2.
O=C(O)COc1c(-c2ccccc2)oc2ccccc2c1=O was read as HIV Rev-RRE inh 5.8, FAK blocker -4.4, LYP act -5.4, EphB4 antag 6.5 and PTPN22 inh 2 6.2.
`c1cncc(-c2nc3ccccc3[nH]2)c1` gave HIV Rev-RRE inh 5.9, FAK blocker 27.7*, LYP act -10.1, EphB4 antag 6.1, PTPN22 inh 2 14.3 and FAK inh confirm 3.1.
